The source made the active and inactive calls. The calls are words filed in the database; no cut-off is given here.
How the values were obtained:
[1] = target: T1, Acetylcholinesterase (Homo sapiens, UniProt P22303); assay: Inhibition of human recombinant AChE using acetylthiocholine iodide as substrate preincubated for 15 mins followed by substrate addition by Ellman's method
Method in brief: (§1)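 Ellman assay in phosphate buffer pH 8.0 (0.08 M Na₂HPO₄/0.02 M NaH₂PO₄). hAChE at 0.004 U/mL or hBChE at 0.002 U/mL was preincubated with compound for 15 min at 37 °C. DTNB and ATC (hAChE) or BTC (hBChE) were added, each 50 µM final. A412 was read over 5 min and inhibition set against no-compound wells. IC50 from a variable-slope fit, mean ± SD of three independent experiments.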

[2] = Cytotoxicity against human SH-SY5Y cells assessed as cell viability at 6.25 uM after 48 hrs by MTT assay relative to control; assay type: toxicity, cell-based; conditions: read-out: Activity
Method in brief: (§2)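 SH-SY5Y cells seeded at 5×10³ per well and grown 16-18 h, then exposed to 6.25, 12.5, 25, 50 or 100 µM compound for 48 h. MTT (2.5 mg/mL solution) was added for 4 h at 37 °C, 5% CO₂. Formazan was dissolved in DMSO and absorbance read at 490 nm. Viability is relative to control, mean ± SEM of experiments in triplicate.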

[3] = target: T2, Cholinesterase (Homo sapiens, UniProt P06276); assay: Inhibition of human serum BChE using S-Butyrylthiocholine iodide as substrate preincubated for 15 mins followed by substrate addition by Ellman's method; method in brief: as §1
T2 sequence (P06276 whole entry): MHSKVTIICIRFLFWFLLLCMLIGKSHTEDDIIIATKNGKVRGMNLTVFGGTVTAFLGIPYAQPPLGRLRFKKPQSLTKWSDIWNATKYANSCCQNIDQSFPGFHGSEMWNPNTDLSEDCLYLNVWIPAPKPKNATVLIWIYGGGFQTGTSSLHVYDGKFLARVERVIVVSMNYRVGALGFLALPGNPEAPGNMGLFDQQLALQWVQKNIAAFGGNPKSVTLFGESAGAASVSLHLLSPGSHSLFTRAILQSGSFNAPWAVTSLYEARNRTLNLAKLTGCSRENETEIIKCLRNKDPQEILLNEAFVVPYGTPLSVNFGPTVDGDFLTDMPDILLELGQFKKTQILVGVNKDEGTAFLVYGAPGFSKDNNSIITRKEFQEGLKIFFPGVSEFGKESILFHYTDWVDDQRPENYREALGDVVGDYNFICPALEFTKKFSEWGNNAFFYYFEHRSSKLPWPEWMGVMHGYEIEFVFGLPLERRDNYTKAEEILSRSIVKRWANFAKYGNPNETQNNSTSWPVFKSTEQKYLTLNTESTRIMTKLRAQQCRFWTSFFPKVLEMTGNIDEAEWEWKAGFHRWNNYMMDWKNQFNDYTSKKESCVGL

[4] = target: T2, Cholinesterase; assay: Inhibition of human serum BChE using S-Butyrylthiocholine iodide as substrate at 10 uM preincubated for 15 mins followed by substrate addition by Ellman's method
[5] = Cytotoxicity against human SH-SY5Y cells assessed as cell viability at 12.5 uM after 48 hrs by MTT assay relative to control; assay type: toxicity, cell-based; conditions: read-out: Activity; method in brief: as §2
[6] = Cytotoxicity against human SH-SY5Y cells assessed as cell viability at 25 uM after 48 hrs by MTT assay relative to control; assay type: toxicity, cell-based; conditions: read-out: Activity; method in brief: as §2
[7] = Cytotoxicity against human SH-SY5Y cells assessed as cell viability at 50 uM after 48 hrs by MTT assay relative to control; assay type: toxicity, cell-based; conditions: read-out: Activity; method in brief: as §2
[8] = Cytotoxicity against human SH-SY5Y cells assessed as cell viability at 100 uM after 48 hrs by MTT assay relative to control; assay type: toxicity, cell-based; conditions: read-out: Activity; method in brief: as §2
[9] = target: T1, Acetylcholinesterase; assay: Non-competitive inhibition of human recombinant AChE using acetylthiocholine iodide as substrate preincubated for 15 mins followed by substrate addition by Lineweaver-Burk plot analysis
Method in brief: (§3)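 For kinetics, hAChE (0.004 U/mL) or hBChE (0.002 U/mL) was preincubated 15 min at 37 °C with inhibitor at three concentrations spanning 100-900 nM. DTNB was then added, followed by ATC or BTC at six serial concentrations from 0.125 to 1 mM. A412 was read for 5 min at 1-min intervals. Km and Vmax came from Michaelis-Menten fits, and mechanism from Lineweaver-Burk plots.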

[10] = target: T2, Cholinesterase; assay: Non-competitive inhibition of human serum BChE using S-Butyrylthiocholine iodide as substrate preincubated for 15 mins followed by substrate addition by Lineweaver-Burk plot analysis; method in brief: as §3
[11] = tested on: SH-SY5Y; assay: Antioxidant activity against t-BHP-induced oxidative stress in human SH-SY5Y cells assessed as inhibition of ROS production at 1 to 5 uM after 24 hrs by DCFH-DA probe based flow cytometric analysis; assay type: functional, cell-based
Method in brief: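 SH-SY5Y cells seeded at 5×10^4 per well, left 16-18 h, then exposed to compound for 24 h. Cells were washed in PBS and loaded with 5 μM DCFH-DA together with 100 μM t-BHP in PBS, 30 min at 37 °C, 5% CO2. After washing and resuspension, flow cytometry read ex 488/em 525 nm. Value reported as (FIsample−FIblank)/(FIcontrol−FIblank)×100%, untreated cells as control, curcumin as positive control.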

T1 sequence (P22303 whole entry): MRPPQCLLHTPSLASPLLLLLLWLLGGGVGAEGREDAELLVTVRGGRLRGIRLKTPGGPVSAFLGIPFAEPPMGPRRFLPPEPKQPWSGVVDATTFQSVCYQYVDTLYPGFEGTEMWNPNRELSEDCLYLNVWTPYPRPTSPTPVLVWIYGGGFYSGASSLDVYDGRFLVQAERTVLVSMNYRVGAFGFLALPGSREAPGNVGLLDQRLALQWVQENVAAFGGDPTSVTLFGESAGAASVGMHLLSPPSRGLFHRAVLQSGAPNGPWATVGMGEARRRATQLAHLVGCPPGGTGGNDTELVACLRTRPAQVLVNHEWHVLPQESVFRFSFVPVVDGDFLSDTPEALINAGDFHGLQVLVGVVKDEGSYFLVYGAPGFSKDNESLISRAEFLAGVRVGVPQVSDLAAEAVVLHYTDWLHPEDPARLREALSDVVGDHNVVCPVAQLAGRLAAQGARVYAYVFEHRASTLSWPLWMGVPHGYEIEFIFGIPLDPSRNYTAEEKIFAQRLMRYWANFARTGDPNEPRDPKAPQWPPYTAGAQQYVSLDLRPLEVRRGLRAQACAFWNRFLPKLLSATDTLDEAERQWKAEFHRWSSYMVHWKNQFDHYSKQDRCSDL

| Structure (SMILES) | IC50 [1] [µM] | viability at 48 h, 6.25 µM [2] [%] | IC50 [3] [µM] | inhibition [4] [%] | viability at 48 h, 12.5 µM [5] [%] | viability at 48 h, 25 µM [6] [%] | viability at 48 h, 50 µM [7] [%] | viability at 48 h, 100 µM [8] [%] | Ki [9] [µM] | Ki [10] [µM] | inhibition [11] |
| --- | --- | --- | --- | --- | --- | --- | --- | --- | --- | --- | --- |
| COc1ccc(/C=C/C(=O)c2cccc(OC(=O)N(C)C)c2)cc1 | 8.05 | 101 | 3.37 | > 50 | 95.3 | 74.3 | 20 | 0.67 | – | – | – |
| COc1ccc(/C=C/C(=O)c2ccc(OC(=O)N(C)C)cc2)cc1 | – | – | – | < 50 | – | – | – | – | – | – | – |
| COc1ccc(/C=C/C(=O)c2cccc(OC(=O)N(C(C)C)C(C)C)c2)cc1 | – | – | – | < 50 | – | – | – | – | – | – | – |
| CN(C)C(=O)Oc1ccccc1C(=O)/C=C/c1ccc(O)cc1 | – | – | – | < 50 | – | – | – | – | – | – | – |
| CCN(C)C(=O)Oc1ccccc1C(=O)/C=C/c1ccc(O)cc1 | – | 86 | 4.37 to 5.97 | > 50 | 76.4 | 64.7 | 51.7 | 52.2 | – | – | – |
| CCN(CC)C(=O)Oc1cccc(C(=O)/C=C/c2ccc(OC)cc2)c1 | – | – | – | < 50 | – | – | – | – | – | – | – |
| CN(C)C(=O)Oc1ccc(C(=O)/C=C/c2ccc(O)cc2)cc1 | – | – | – | < 50 | – | – | – | – | – | – | – |
| CCN(C)C(=O)Oc1cccc(/C=C/C(=O)c2ccc(O)cc2)c1 | – | 95.1 | 2.52 | > 50 | 88.7 | 60.2 | 16.6 | 2.97 | – | – | – |
| CCN(C)C(=O)Oc1cccc(C(=O)/C=C/c2ccc(OC)cc2)c1 | – | 101 | 3.93 | > 50 | 100 | 85.1 | 66.3 | 0.63 | – | – | – |
| CCN(C)C(=O)Oc1cc(OC(=O)N(C)CC)cc(C(=O)/C=C/c2ccc(O)cc2)c1 | – | – | – | < 50 | – | – | – | – | – | – | – |
| CC(C)N(C(=O)Oc1cccc(C(=O)/C=C/c2ccc(O)cc2)c1)C(C)C | – | – | – | < 50 | – | – | – | – | – | – | – |
| CN(C)C(=O)Oc1cccc(/C=C/C(=O)c2ccc(O)cc2)c1 | – | 83.9 | 2.19 | > 50 | 69.9 | 46.2 | 11.2 | 4.37 | – | – | – |
| CCN(C)C(=O)Oc1ccc(C(=O)/C=C/c2ccc(O)cc2)cc1 | – | – | – | < 50 | – | – | – | – | – | – | – |
| CN(C)C(=O)Oc1ccc(/C=C/C(=O)c2ccc(O)cc2)cc1 | – | 100 | 4.48 | > 50 | 86.6 | 60.4 | 28.9 | 13.1 | – | – | – |
| CN(C)C(=O)Oc1ccc(/C=C/C(=O)c2cccc(O)c2)cc1 | – | – | – | < 50 | – | – | – | – | – | – | – |
| CN(C)C(=O)Oc1cccc(/C=C/C(=O)c2cccc(O)c2)c1 | – | 85.9 | 1.91 | > 50 | 82.6 | 57.1 | 15.1 | 1.03 | – | – | – |
| CCN(CC)C(=O)Oc1cccc(C(=O)/C=C/c2ccc(O)cc2)c1 | – | – | – | < 50 | – | – | – | – | – | – | – |
| CCN(C)C(=O)Oc1ccc(C(=O)/C=C/c2ccc(OC)cc2)cc1 | – | 95.5 | 7.36 | > 50 | 86.1 | 83.2 | 52.7 | 0.22 | – | – | – |
| COc1ccc(/C=C/C(=O)c2ccc(O)cc2)cc1 | – | – | – | < 50 | – | – | – | – | – | – | – |
| COc1ccc(/C=C/C(=O)c2cccc(O)c2)cc1 | – | – | – | < 50 | – | – | – | – | – | – | – |
| CCN(C)C(=O)Oc1cccc(C(=O)/C=C/c2ccc(O)cc2)c1 | – | 96.2 | 4.37 | > 50 | 68 | 49.2 | 17.4 | 5.42 | – | – | – |
| CN(C)C(=O)Oc1cccc(C(=O)/C=C/c2ccc(O)cc2)c1 | 0.87 | 102 | 0.36 | > 50 | 96.5 to 96.7 | 94.6 | 71.8 | 48.3 | 0.52 | 0.16 | – |
| CN(C)C(=O)Oc1cc(OC(=O)N(C)C)cc(C(=O)/C=C/c2ccc(O)cc2)c1 | – | – | – | < 50 | – | – | – | – | – | – | – |
| CCN(C)C(=O)Oc1ccc(/C=C/C(=O)c2cccc(O)c2)cc1 | – | 96.1 | 5.6 | > 50 | 93.9 | 67.1 | 16.5 | 0.81 | – | – | – |
| CCN(C)C(=O)Oc1ccc(/C=C/C(=O)c2ccc(O)cc2)cc1 | – | 91.7 | 6.08 | > 50 | 80.8 | 51.5 | 22.4 | 1.39 | – | – | – |
| CCN(C)C(=O)Oc1cccc([C@H](C)N(C)C)c1 [RIVASTIGMINE] | – | 98.5 | – | – | 94.7 | 86.6 | 72.7 | 56.4 | – | – | – |
| CCN(C)C(=O)Oc1cccc(/C=C/C(=O)c2cccc(O)c2)c1 | – | 101 | 2.87 | > 50 | 88.2 | 53 | 11.2 | 0.16 | – | – | – |
| COc1cc(/C=C/C(=O)CC(=O)/C=C/c2ccc(O)c(OC)c2)ccc1O | – | – | – | – | – | – | – | – | – | – | Active |

Source: ChEMBL document CHEMBL3868624, “Design, synthesis, biological evaluation, and molecular modeling studies of chalcone-rivastigmine hybrids as cholinesterase inhibitors” (Bioorg Med Chem, 2017)
